According to ChEMBL document CHEMBL1154647, “Synthesis, spectral characterization and biological evaluation of phosphorylated derivatives of galanthamine” (Eur J Med Chem, 2010):
In brackets after ≈: the same amount, converted by molar mass.

What was measured:
[1] = tested on: Brain; assay: Antioxidant activity in Wistar rat brain assessed as superoxide dismutase content; format: functional
[2] = tested on: Bacillus subtilis; assay: Antibacterial activity against Bacillus subtilis at 2 mg/mL after 18 hrs by disc diffusion assay; format: functional; conditions: read-out: IZ
How it was run: (§1)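 Bacteria were grown in nutrient broth at 37 °C for 18 h on a rotary shaker at 150 rpm. Compounds were dissolved in DMF. Nutrient agar plates were dried at 35–36 °C for about 30 min, and test strains were spread on the surface. Discs were applied, and plates were inverted and incubated at 37 °C. A DMF blank was run.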

[3] = Inhibition of superoxide dismutase in Wistar rat brain; format: tissue-based
[4] = tested on: Klebsiella pneumoniae; assay: Antibacterial activity against Klebsiella pneumoniae after 18 hrs; format: functional
[5] = tested on: Klebsiella pneumoniae; assay: Antibacterial activity against Klebsiella pneumoniae at 1 mg/mL after 18 hrs by disc diffusion assay; format: functional; conditions: read-out: IZ; how it was run: as §1
[6] = tested on: Bacillus subtilis; assay: Antibacterial activity against Bacillus subtilis after 18 hrs; format: functional
[7] = tested on: Escherichia coli; assay: Antibacterial activity against Escherichia coli at 2 mg/mL after 18 hrs by disc diffusion assay; format: functional; conditions: read-out: IZ; how it was run: as §1
[8] = molecular target: T1, Catalase (Rattus norvegicus, UniProt P04762); assay: Inhibition of catalase in Wistar rat brain
T1 sequence (P04762 whole entry): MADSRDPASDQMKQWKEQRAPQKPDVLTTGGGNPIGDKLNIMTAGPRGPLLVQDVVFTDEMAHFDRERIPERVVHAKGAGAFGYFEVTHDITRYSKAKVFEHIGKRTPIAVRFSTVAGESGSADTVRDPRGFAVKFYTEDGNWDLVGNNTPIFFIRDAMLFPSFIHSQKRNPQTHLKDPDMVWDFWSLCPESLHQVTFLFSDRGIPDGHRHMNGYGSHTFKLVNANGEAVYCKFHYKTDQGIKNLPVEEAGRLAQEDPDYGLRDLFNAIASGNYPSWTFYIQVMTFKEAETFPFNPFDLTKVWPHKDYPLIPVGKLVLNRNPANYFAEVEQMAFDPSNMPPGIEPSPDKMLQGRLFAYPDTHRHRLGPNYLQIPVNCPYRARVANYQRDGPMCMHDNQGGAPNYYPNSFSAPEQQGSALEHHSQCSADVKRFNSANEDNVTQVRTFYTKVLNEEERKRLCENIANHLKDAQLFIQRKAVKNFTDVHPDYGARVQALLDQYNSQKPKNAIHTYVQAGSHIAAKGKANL

[9] = tested on: Brain; assay: Antioxidant activity in Wistar rat brain assessed as reduction in glutathione content; format: functional, tissue-based
How it was run: (§2)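 Wistar rat brain was homogenised 1:40 (w/v) in 0.1 M phosphate buffer, pH 7.4, with 1 mM EDTA. Total glutathione (GSH + GSSG) and reduced GSH were assayed spectrophotometrically from optical density, using net rate against a standard-curve slope and intercept, times a dilution factor. Homogenate protein was measured by the Lowry method.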

[10] = tested on: Brain; assay: Antioxidant activity in Wistar rat brain assessed as catalase content; format: functional
[11] = tested on: Brain; assay: Antioxidant activity in Wistar rat brain assessed as inhibition of lipid peroxidation; format: functional, tissue-based
[12] = tested on: Klebsiella pneumoniae; assay: Antibacterial activity against Klebsiella pneumoniae at 2 mg/mL after 18 hrs by disc diffusion assay; format: functional; conditions: read-out: IZ; how it was run: as §1
[13] = tested on: Escherichia coli; assay: Antibacterial activity against Escherichia coli at 1 mg/mL after 18 hrs by disc diffusion assay; format: functional; conditions: read-out: IZ; how it was run: as §1
[14] = tested on: Brain; assay: Antioxidant activity in Wistar rat brain assessed as lipid peroxidation; format: functional, tissue-based
[15] = tested on: Bacillus subtilis; assay: Antibacterial activity against Bacillus subtilis at 1 mg/mL after 18 hrs by disc diffusion assay; format: functional; conditions: read-out: IZ; how it was run: as §1
[16] = tested on: Brain; assay: Antioxidant activity in Wistar rat brain assessed as glutathione content; format: functional; how it was run: as §2
[17] = tested on: Staphylococcus aureus; assay: Antibacterial activity against Staphylococcus aureus after 18 hrs; format: functional
[18] = tested on: Escherichia coli; assay: Antibacterial activity against Escherichia coli after 18 hrs; format: functional
[19] = tested on: Staphylococcus aureus; assay: Antibacterial activity against Staphylococcus aureus at 1 mg/mL after 18 hrs by disc diffusion assay; format: functional; conditions: read-out: IZ; how it was run: as §1
[20] = tested on: Staphylococcus aureus; assay: Antibacterial activity against Staphylococcus aureus at 2 mg/mL after 18 hrs by disc diffusion assay; format: functional; conditions: read-out: IZ; how it was run: as §1

COc1ccc2c3c1O[C@H]1C[C@@H](OP(=O)(OP(=O)(O)O)N(CCCl)CCCl)C=C[C@@]31CCN(C)C2 (stereo not given in full)
Activity [1]: 28.14 µg/mL
zone of inhibition at 2000 µg/mL [2]: 4.49 mm
EC50 [3]: 1.26 µg/mL (≈ 2.21 µM)
MIC [4]: 0.48 µg/mL (≈ 0.84 µM)
zone of inhibition at 1000 µg/mL [5]: 1.39 mm
MIC [6]: 0.16 µg/mL (≈ 0.28 µM)
zone of inhibition at 2000 µg/mL [7]: 4.08 mm
EC50 [8]: 2.18 µg/mL (≈ 3.82 µM)
EC50 [9]: 2.68 µg/mL (≈ 4.69 µM)
Activity [10]: 278.33 µg/mL
EC50 [11]: 1.98 µg/mL (≈ 3.47 µM)
zone of inhibition at 2000 µg/mL [12]: 3.68 mm
zone of inhibition at 1000 µg/mL [13]: 1.26 mm
Activity [14]: 74.9 µg/mL
zone of inhibition at 1000 µg/mL [15]: 2.09 mm
Activity [16]: 4.72 µg/mL
MIC [17]: 0.38 µg/mL (≈ 0.665 µM)
MIC [18]: 0.42 µg/mL (≈ 0.735 µM)
zone of inhibition at 1000 µg/mL [19]: 1.72 mm
zone of inhibition at 2000 µg/mL [20]: 4.65 mm

COc1ccc2c3c1O[C@H]1C[C@@H](OP(=O)(NCCN)N(CCCl)CCCl)C=C[C@@]31CCN(C)C2 (stereo not given in full)
Activity [1]: 30.29 µg/mL
zone of inhibition at 2000 µg/mL [2]: 3.9 mm
EC50 [3]: 2.77 µg/mL (≈ 5.19 µM)
MIC [4]: 0.33 µg/mL (≈ 0.619 µM)
zone of inhibition at 1000 µg/mL [5]: 2.89 mm
MIC [6]: 0.12 µg/mL (≈ 0.225 µM)
zone of inhibition at 2000 µg/mL [7]: 4.9 mm
EC50 [8]: 2.73 µg/mL (≈ 5.12 µM)
EC50 [9]: 2.43 µg/mL (≈ 4.56 µM)
Activity [10]: 285.48 µg/mL
EC50 [11]: 2.88 µg/mL (≈ 5.4 µM)
zone of inhibition at 2000 µg/mL [12]: 4.8 mm
zone of inhibition at 1000 µg/mL [13]: 2.33 mm
Activity [14]: 72.5 µg/mL
zone of inhibition at 1000 µg/mL [15]: 1.57 mm
Activity [16]: 4.84 µg/mL
MIC [17]: 0.49 µg/mL (≈ 0.919 µM)
MIC [18]: 0.55 µg/mL (≈ 1.03 µM)
zone of inhibition at 1000 µg/mL [19]: 2.35 mm
zone of inhibition at 2000 µg/mL [20]: 3.51 mm

COc1ccc2c3c1O[C@H]1C[C@@H](OP(=O)(NCCN)Oc4ccc([N+](=O)[O-])cc4)C=C[C@@]31CCN(C)C2 (stereo not given in full)
Activity [1]: 29.73 µg/mL
zone of inhibition at 2000 µg/mL [2]: 4.91 mm
EC50 [3]: 1.91 µg/mL (≈ 3.6 µM)
MIC [4]: 0.38 µg/mL (≈ 0.716 µM)
zone of inhibition at 1000 µg/mL [5]: 2.78 mm
MIC [6]: 0.15 µg/mL (≈ 0.283 µM)
zone of inhibition at 2000 µg/mL [7]: 3.73 mm
EC50 [8]: 1.81 µg/mL (≈ 3.41 µM)
EC50 [9]: 1.89 µg/mL (≈ 3.56 µM)
Activity [10]: 295.92 µg/mL
EC50 [11]: 1.99 µg/mL (≈ 3.75 µM)
zone of inhibition at 2000 µg/mL [12]: 6.11 mm
zone of inhibition at 1000 µg/mL [13]: 1.02 mm
Activity [14]: 75.9 µg/mL
zone of inhibition at 1000 µg/mL [15]: 1.93 mm
Activity [16]: 5.06 µg/mL
MIC [17]: 0.75 µg/mL (≈ 1.41 µM)
MIC [18]: 0.62 µg/mL (≈ 1.17 µM)
zone of inhibition at 1000 µg/mL [19]: 1.84 mm
zone of inhibition at 2000 µg/mL [20]: 5.09 mm
